Test results: ChEMBL document CHEMBL1143146, “Multicomponent reactions in fungicide research: the discovery of mandipropamid” (2008)
Converted amounts (≈) assume the structure as drawn.

Legend:
[1] = system: Phytophthora infestans; test: Antifungal activity against Phytophthora infestans in tomato late blight after 4 days; type: functional; details: 96 h
In short: (§1)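 Greenhouse trials on whole plants. Disease incidence read after incubation at 20 °C and 95% relative humidity: 4 days on tomato, 6 days on grape. Potency is given as EC80, the concentration in mg L-1 (ppm) giving 80% activity.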

[2] = system: Plasmopara viticola; test: Antifungal activity against Plasmopara viticola in grape downy mildew after 6 days; type: functional; details: 144 h; in short: as §1

| SMILES | EC80 [1] | EC80 [2] |
| --- | --- | --- |
| C#CCOc1ccc(CCNC(=O)C(NS(=O)(=O)N(C)C)c2ccc(OC)cc2)cc1OC (stereo not given) | 8 µg/mL (≈ 16.8 µM) | 34.9 µg/mL (≈ 73.4 µM) |
| C#CCOc1ccc(CCNC(=O)C(NS(=O)(=O)N(C)C)c2ccc(C)c(C)c2)cc1OC (stereo not given) | 12.2 µg/mL (≈ 25.8 µM) | 28.7 µg/mL (≈ 60.6 µM) |
| C#CCOc1ccc(CCNC(=O)C(OCC#C)c2cc(Cl)cc(Cl)c2Cl)cc1OC (stereo not given) | > 200 µg/mL | 44.2 µg/mL (≈ 91.9 µM) |
| C#CCOc1ccc(CCNC(=O)C(OCC#C)c2ccc3c(c2)Cc2ccccc2-3)cc1OC (stereo not given) | 4.8 µg/mL (≈ 10.3 µM) | 19.3 µg/mL (≈ 41.5 µM) |
| C#CCOc1ccc(CCNC(=O)C(OCC#C)c2cccs2)cc1OC (stereo not given) | 2.1 µg/mL (≈ 5.48 µM) | 1.4 µg/mL (≈ 3.65 µM) |
| C#CCOc1ccc(CCNC(=O)C(OCC#C)c2cc(F)c(F)c(F)c2)cc1OC (stereo not given) | 26.2 µg/mL (≈ 60.7 µM) | 19.7 µg/mL (≈ 45.7 µM) |
| C#CCOc1ccc(CCNC(=O)C(NS(=O)(=O)N(C)C)c2ccc(SC)cc2)cc1OC (stereo not given) | 34.9 µg/mL (≈ 71 µM) | 16.2 µg/mL (≈ 33 µM) |
| C#CCOc1ccc(CCNC(=O)C(OCC#C)c2cccc(Cl)c2Cl)cc1OC (stereo not given) | 168 µg/mL (≈ 377 µM) | 25.5 µg/mL (≈ 57.1 µM) |
| C#CCOc1ccc(CCNC(=O)C(CC2=C(C)CCCC2(C)C)OCC#C)cc1OC (stereo not given) | 51.4 µg/mL (≈ 117 µM) | 124 µg/mL (≈ 283 µM) |
| C#CCOc1ccc(CCNC(=O)C(OCC#C)c2ccc(Br)cc2F)cc1OC (stereo not given) | 5.3 µg/mL (≈ 11.2 µM) | 1.8 µg/mL (≈ 3.79 µM) |
| C#CCOc1ccc(CCNC(=O)C(NS(=O)(=O)N(C)C)c2ccc(CC)cc2)cc1OC (stereo not given) | 2.6 µg/mL (≈ 5.49 µM) | 5.1 µg/mL (≈ 10.8 µM) |
| C#CCOc1ccc(CCNC(=O)C(NS(=O)(=O)N(C)C)c2cccc(C)c2)cc1OC (stereo not given) | 150 µg/mL (≈ 326 µM) | 116 µg/mL (≈ 253 µM) |
| C#CCOc1ccc(CCNC(=O)C(OCC#C)c2ccc(F)cc2)cc1OC (stereo not given) | 1.8 µg/mL (≈ 4.55 µM) | 3.4 µg/mL (≈ 8.6 µM) |
| C#CCOc1ccc(CCNC(=O)C(OCC#C)c2ccc(CC)cc2)cc1OC (stereo not given) | 7.5 µg/mL (≈ 18.5 µM) | 3.1 µg/mL (≈ 7.64 µM) |
| C#CCOc1ccc(CCNC(=O)C(OCC#C)c2ccc(F)cc2F)cc1OC (stereo not given) | 4.6 µg/mL (≈ 11.1 µM) | 5 µg/mL (≈ 12.1 µM) |
| C#CCOc1ccc(CCNC(=O)C(OCC#C)c2cccc(Br)c2)cc1OC (stereo not given) | 4.9 µg/mL (≈ 10.7 µM) | 4.9 µg/mL (≈ 10.7 µM) |
| C#CCOc1ccc(CCNC(=O)C(NS(=O)(=O)N(C)C)c2ccc(Br)cc2)cc1OC (stereo not given) | 7.8 µg/mL (≈ 14.9 µM) | 39.4 µg/mL (≈ 75.1 µM) |
| C#CCOc1ccc(CCNC(=O)C(COc2ccc(C)cc2)OCC#C)cc1OC (stereo not given) | 0.1 µg/mL (≈ 0.237 µM) | 1.8 µg/mL (≈ 4.27 µM) |
| C#CCOc1ccc(CCNC(=O)C(COc2ccc(Cl)cc2)OCC#C)cc1OC (stereo not given) | 0.02 µg/mL (≈ 0.0453 µM) | 0.6 µg/mL (≈ 1.36 µM) |
| C#CCOc1ccc(CCNC(=O)C(NS(=O)(=O)N(C)C)c2ccc(Cl)cc2)cc1OC (stereo not given) | 10.6 µg/mL (≈ 22.1 µM) | 13.8 µg/mL (≈ 28.8 µM) |

| SMILES | EC80 [1] | EC80 [2] |
| --- | --- | --- |
| C#CCOc1ccc(CCNC(=O)C(OCC#C)c2cccc(F)c2)cc1OC (stereo not given) | 10.2 µg/mL (≈ 25.8 µM) | 1.8 µg/mL (≈ 4.55 µM) |
| C#CCOc1ccc(CCNC(=O)C(OCC#C)c2cccc(OC)c2)cc1OC (stereo not given) | 46.2 µg/mL (≈ 113 µM) | 1.7 µg/mL (≈ 4.17 µM) |
| C#CCOc1ccc(CCNC(=O)C(NS(=O)(=O)N(C)C)c2ccc(F)c(Cl)c2)cc1OC (stereo not given) | 186 µg/mL (≈ 374 µM) | 59.8 µg/mL (≈ 120 µM) |
| C#CCOc1ccc(CCNC(=O)C(NS(=O)(=O)N(C)C)c2ccc(F)c(F)c2)cc1OC (stereo not given) | 110 µg/mL (≈ 228 µM) | 46.3 µg/mL (≈ 96.2 µM) |
| C#CCOc1ccc(CCNC(=O)C(NS(=O)(=O)N(C)C)c2ccc(CCC)cc2)cc1OC (stereo not given) | 3.1 µg/mL (≈ 6.36 µM) | 16.7 µg/mL (≈ 34.2 µM) |
| C#CCOc1ccc(CCNC(=O)C(NS(=O)(=O)N(C)C)c2ccc(C(C)C)cc2)cc1OC (stereo not given) | 26.2 µg/mL (≈ 53.7 µM) | 14.6 µg/mL (≈ 29.9 µM) |
| C#CCOc1ccc(CCNC(=O)C(NS(=O)(=O)N(C)C)c2ccc(Cl)c(Cl)c2)cc1OC (stereo not given) | 19.2 µg/mL (≈ 37.3 µM) | 51.5 µg/mL (≈ 100 µM) |
| C#CCOc1ccc(CCNC(=O)C(OCC#C)c2ccccc2)cc1OC (stereo not given) | 0.5 µg/mL (≈ 1.32 µM) | 1.3 µg/mL (≈ 3.44 µM) |
| C#CCOc1ccc(CCNC(=O)C(NS(=O)(=O)N(C)C)c2ccc(F)cc2)cc1OC (stereo not given) | 45.7 µg/mL (≈ 98.6 µM) | 78.3 µg/mL (≈ 169 µM) |
| C#CCOc1ccc(CCNC(=O)C(OCC#C)C2CCCCC2)cc1OC (stereo not given) | 47.6 µg/mL (≈ 124 µM) | 5.3 µg/mL (≈ 13.8 µM) |
| C#CCOc1ccc(CCNC(=O)C(OCC#C)c2ccc(C)c(Cl)c2)cc1OC (stereo not given) | 2.4 µg/mL (≈ 5.63 µM) | 1.5 µg/mL (≈ 3.52 µM) |
| C#CCOc1ccc(CCNC(=O)C(OCC#C)c2ccc(C=C)cc2)cc1OC (stereo not given) | 3.3 µg/mL (≈ 8.18 µM) | 2 µg/mL (≈ 4.96 µM) |
| C#CCOc1ccc(CCNC(=O)C(OCC#C)c2ccc(Cl)c(Cl)c2)cc1OC (stereo not given) | 4.8 µg/mL (≈ 10.8 µM) | 3.4 µg/mL (≈ 7.62 µM) |
| C#CCOc1ccc(CCNC(=O)C(OCC#C)c2ccc(Br)cc2)cc1OC (stereo not given) | 3.4 µg/mL (≈ 7.45 µM) | 2.6 µg/mL (≈ 5.7 µM) |
| C#CCOc1ccc(CCNC(=O)C(OCC#C)c2ccc(C)cc2)cc1OC (stereo not given) | 9.7 µg/mL (≈ 24.8 µM) | 5.2 µg/mL (≈ 13.3 µM) |
| C#CCOc1ccc(CCNC(=O)C(OCC#C)c2ccc3c(c2)OCCO3)cc1OC (stereo not given) | 16.7 µg/mL (≈ 38.3 µM) | 2.2 µg/mL (≈ 5.05 µM) |
| C#CCOc1ccc(CCNC(=O)C(COCc2ccccc2)OCC#C)cc1OC (stereo not given) | 0.3 µg/mL (≈ 0.712 µM) | 20.4 µg/mL (≈ 48.4 µM) |
| C#CCOc1ccc(CCNC(=O)C(OCC#C)c2cccc(Cl)c2)cc1OC (stereo not given) | 3.7 µg/mL (≈ 8.98 µM) | 2.4 µg/mL (≈ 5.83 µM) |
| C#CCOc1ccc(CCNC(=O)C(NS(=O)(=O)N(C)C)c2ccc(C(F)(F)F)cc2)cc1OC (stereo not given) | 3.4 µg/mL (≈ 6.62 µM) | 5.8 µg/mL (≈ 11.3 µM) |
| C#CCOc1ccc(CCNC(=O)C(OCC#C)c2ccc(CCCC)cc2)cc1OC (stereo not given) | 25.9 µg/mL (≈ 59.7 µM) | 10.4 µg/mL (≈ 24 µM) |

| SMILES | EC80 [1] | EC80 [2] |
| --- | --- | --- |
| C#CCOc1ccc(CCNC(=O)C(OCC#C)c2cccc(C(F)(F)F)c2)cc1OC (stereo not given) | 5 µg/mL (≈ 11.2 µM) | 3.8 µg/mL (≈ 8.53 µM) |
| C#CCOc1ccc(CCNC(=O)C(OCC#C)c2ccc(SC)cc2)cc1OC (stereo not given) | 7.6 µg/mL (≈ 17.9 µM) | 5.3 µg/mL (≈ 12.5 µM) |
| C#CCOc1ccc(CCNC(=O)C(NS(=O)(=O)N(C)C)c2ccc(OCC)cc2)cc1OC (stereo not given) | 24.7 µg/mL (≈ 50.4 µM) | 35 µg/mL (≈ 71.5 µM) |
| C#CCOc1ccc(CCNC(=O)C(Cc2ccc(Cl)cc2)OCC#C)cc1OC (stereo not given) | 26.3 µg/mL (≈ 61.7 µM) | 18.6 µg/mL (≈ 43.7 µM) |
| C#CCOc1ccc(CCNC(=O)C(OCC#C)c2ccc(C)c(C)c2)cc1OC (stereo not given) | 3.2 µg/mL (≈ 7.89 µM) | 1.6 µg/mL (≈ 3.95 µM) |
| C#CCOc1ccc(CCNC(=O)C(OCC#C)c2ccc(CCC)cc2)cc1OC (stereo not given) | 4.4 µg/mL (≈ 10.5 µM) | 1.7 µg/mL (≈ 4.05 µM) |
| C#CCOc1ccc(CCNC(=O)C(OCC#C)c2ccc(C(F)(F)F)cc2)cc1OC (stereo not given) | 8 µg/mL (≈ 18 µM) | 11.6 µg/mL (≈ 26 µM) |
| C#CCOc1ccc(CCNC(=O)C(OCC#C)c2ccccc2Cl)cc1OC (stereo not given) | 81.1 µg/mL (≈ 197 µM) | > 200 µg/mL |
| C#CCOc1ccc(CCNC(=O)C(OCC#C)c2ccc(COC)cc2)cc1OC (stereo not given) | 2.6 µg/mL (≈ 6.17 µM) | 13.8 µg/mL (≈ 32.7 µM) |
| C#CCOc1ccc(CCNC(=O)C(OCC#C)c2cc(C)cc(C)c2)cc1OC (stereo not given) | 41.9 µg/mL (≈ 103 µM) | 56.4 µg/mL (≈ 139 µM) |
| C#CCOc1ccc(CCNC(=O)C(NS(=O)(=O)N(C)C)c2ccccc2C)cc1OC (stereo not given) | > 200 µg/mL | > 200 µg/mL |
| C#CCOc1ccc(CCNC(=O)C(OCC#C)c2cccc(C)c2)cc1OC (stereo not given) | 6.4 µg/mL (≈ 16.3 µM) | 1.7 µg/mL (≈ 4.34 µM) |
| C#CCOc1ccc(CCNC(=O)C(OCC#C)c2ccc(OC)cc2)cc1OC (stereo not given) | 2.3 µg/mL (≈ 5.64 µM) | 1.6 µg/mL (≈ 3.93 µM) |
| C#CCOc1ccc(CCNC(=O)C(NS(=O)(=O)N(C)C)c2ccc(C)cc2)cc1OC (stereo not given) | 2.5 µg/mL (≈ 5.44 µM) | 3.2 µg/mL (≈ 6.96 µM) |
| C#CCOc1ccc(CCNC(=O)C(NS(=O)(=O)N(C)C)c2ccc(OC(F)(F)F)cc2)cc1OC (stereo not given) | 18.8 µg/mL (≈ 35.5 µM) | 46.4 µg/mL (≈ 87.6 µM) |
| C#CCOc1ccc(CCNC(=O)C(OCC#C)c2ccc(C(C)C)cc2)cc1OC (stereo not given) | 6.1 µg/mL (≈ 14.5 µM) | 2.8 µg/mL (≈ 6.67 µM) |
| C#CCOc1ccc(CCNC(=O)C(NS(=O)(=O)N(C)C)c2ccccc2)cc1OC (stereo not given) | 81.2 µg/mL (≈ 182 µM) | 28.5 µg/mL (≈ 64 µM) |
| C#CCOc1ccc(CCNC(=O)C(NS(=O)(=O)N(C)C)c2ccc(C(C)(C)C)cc2)cc1OC (stereo not given) | 143 µg/mL (≈ 285 µM) | 20.2 µg/mL (≈ 40.3 µM) |
| C#CCOc1ccc(CCNC(=O)C(OCC#C)c2cccnc2)cc1OC (stereo not given) | 186 µg/mL (≈ 492 µM) | > 200 µg/mL |
| C#CCOc1ccc(CCNC(=O)C(OCC#C)c2ccc(Cl)cc2)cc1OC (stereo not given) [MANDIPROPAMID] | 0.1 µg/mL (≈ 0.243 µM) | 1.2 µg/mL (≈ 2.91 µM) |
